Data as given in PMC4382465 (The Journal of antibiotics, 2014).
≈ marks a conversion by molar mass, not a printed value. Where two headings read alike, the source gives them in different places.

What was measured:
[1] = target: T1, MurX (Mycobacterium tuberculosis, UniProt P9WMW7); assay: MurX enzyme inhibitory assay; format: biochemical, M. tuberculosis
T1 sequence (P9WMW7 1-359): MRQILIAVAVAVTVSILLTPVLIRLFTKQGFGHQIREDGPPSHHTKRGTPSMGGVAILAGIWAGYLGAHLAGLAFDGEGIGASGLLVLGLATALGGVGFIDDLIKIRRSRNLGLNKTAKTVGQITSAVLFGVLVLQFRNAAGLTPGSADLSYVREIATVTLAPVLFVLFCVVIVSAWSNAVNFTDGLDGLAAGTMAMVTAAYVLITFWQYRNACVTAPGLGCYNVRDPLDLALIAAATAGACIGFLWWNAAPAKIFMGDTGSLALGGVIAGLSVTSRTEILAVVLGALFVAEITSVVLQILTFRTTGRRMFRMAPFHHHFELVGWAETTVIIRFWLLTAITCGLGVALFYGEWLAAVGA

[2] = tested on: non-replicating M. tuberculosis H37Rv (pFCA-luxAB); assay: microbe, parasite or virus in culture; format: cell-based; conditions: Mycobacterium tuberculosis, read-out: MIC μg/mL (LORA)
[3] = tested on: HepG2 human hepatoblastoma cells; assay: Cytotoxicity assay; format: cell-based; conditions: HepG2, read-out: IC50 μg/mL HepG2 cells
[4] = tested on: M. tuberculosis; format: cell-based, Mycobacterium tuberculosis; conditions: for time to kill Mtb completely (100%): 2× MIC: capuramycin 24.0 μg/mL; for time to kill Mtb completely (100%) / time to kill 50% of Mtb: UT-01320 3.0 μg/mL; for time to kill 50% of Mtb: 2× MIC: rifampicin 0.4, INH 1.0 (so in the source)
[5] = tested on: M. tuberculosis H37Rv; assay: MIC, microplate alamar blue assay; format: cell-based; conditions: Mycobacterium tuberculosis
[6] = target: E. coli RNA polymerase (Escherichia coli, UniProt P0A8T7+P0A8V2); assay: RNA polymerase assay; format: biochemical
[7] = tested on: Mtb; assay: Micro dilution broth checkerboard; format: cell-based, Mycobacterium tuberculosis
[8] = Cytotoxicity assay; format: cell-based; conditions: monkey, Vero monkey kidney cells (ATCC CCL-81)
How it was run: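 Vero kidney cells grown in 96-well plates in ATCC-formulated Eagle's Minimum Essential Medium and exposed to test compound. Each plate includes reference drugs of known toxicity as controls. Cytopathic effect is read by MTT assay after incubation, and IC50 is reported.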

[9] = tested on: M. smegmatis ATCC607; assay: MIC, broth dilution; format: cell-based, Mycobacterium smegmatis; conditions: M. smegmatis ATCC607, broth dilution method
[10] = tested on: E. faecium ATCC 349; assay: MIC, broth dilution; format: cell-based; conditions: Enterococcus faecium, ATCC349
[11] = tested on: E. coli ATCC 25019; assay: MIC, broth dilution; format: cell-based; conditions: Escherichia coli, ATCC25019
[12] = tested on: P. aeruginosa ATCC 27853; assay: MIC, broth dilution; format: cell-based; conditions: Pseudomonas aeruginosa, ATCC27853
[13] = target: S. aureus RNA polymerase (Staphylococcus aureus, UniProt P47768+Q2G0N5); assay: RNA polymerase assay; format: biochemical
[14] = target: M. smegmatis RNA polymerase (Mycolicibacterium smegmatis, UniProt A0QS66+P60281); assay: RNA polymerase assay; format: biochemical
[15] = target: bacterial RNA polymerases; assay: RNA polymerase assays, enzyme not given; format: biochemical; conditions: read-out: IC50, bacterial RNA polymerases; abstract
[16] = tested on: electron transport systems; assay: Inhibition of electron transport systems; format: cell-based
[17] = tested on: menaquinone biosynthesis; format: biochemical
[18] = target: T2, Mtb serine/threonine kinase PKnA (Mycobacterium tuberculosis, UniProt P9WI83); assay: Ser/Thr protein kinase assay; format: biochemical, M. tuberculosis
T2 sequence (P9WI83 1-431): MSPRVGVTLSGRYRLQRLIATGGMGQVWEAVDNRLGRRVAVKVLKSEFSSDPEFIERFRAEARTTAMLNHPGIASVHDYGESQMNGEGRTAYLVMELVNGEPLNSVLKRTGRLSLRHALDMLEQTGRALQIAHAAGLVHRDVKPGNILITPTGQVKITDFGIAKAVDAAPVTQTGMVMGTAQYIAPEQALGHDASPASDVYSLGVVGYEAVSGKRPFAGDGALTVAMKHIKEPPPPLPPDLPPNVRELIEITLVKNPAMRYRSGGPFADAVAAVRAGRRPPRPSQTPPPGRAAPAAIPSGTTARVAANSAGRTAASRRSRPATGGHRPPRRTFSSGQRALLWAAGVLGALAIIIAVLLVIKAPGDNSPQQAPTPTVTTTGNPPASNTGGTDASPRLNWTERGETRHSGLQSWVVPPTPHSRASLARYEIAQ

[19] = target: Mtb serine/threonine kinase PknB (Mycobacterium tuberculosis, UniProt P9WI81); assay: Ser/Thr protein kinase assay; format: biochemical, M. tuberculosis
[20] = target: DNA gyrase (Escherichia coli, UniProt P0AES4+P0AES6); assay: DNA topoisomerase II - DNA supercoiling assay; format: biochemical
DNA gyrase, sequence (P0AES4 whole entry, one chain of several): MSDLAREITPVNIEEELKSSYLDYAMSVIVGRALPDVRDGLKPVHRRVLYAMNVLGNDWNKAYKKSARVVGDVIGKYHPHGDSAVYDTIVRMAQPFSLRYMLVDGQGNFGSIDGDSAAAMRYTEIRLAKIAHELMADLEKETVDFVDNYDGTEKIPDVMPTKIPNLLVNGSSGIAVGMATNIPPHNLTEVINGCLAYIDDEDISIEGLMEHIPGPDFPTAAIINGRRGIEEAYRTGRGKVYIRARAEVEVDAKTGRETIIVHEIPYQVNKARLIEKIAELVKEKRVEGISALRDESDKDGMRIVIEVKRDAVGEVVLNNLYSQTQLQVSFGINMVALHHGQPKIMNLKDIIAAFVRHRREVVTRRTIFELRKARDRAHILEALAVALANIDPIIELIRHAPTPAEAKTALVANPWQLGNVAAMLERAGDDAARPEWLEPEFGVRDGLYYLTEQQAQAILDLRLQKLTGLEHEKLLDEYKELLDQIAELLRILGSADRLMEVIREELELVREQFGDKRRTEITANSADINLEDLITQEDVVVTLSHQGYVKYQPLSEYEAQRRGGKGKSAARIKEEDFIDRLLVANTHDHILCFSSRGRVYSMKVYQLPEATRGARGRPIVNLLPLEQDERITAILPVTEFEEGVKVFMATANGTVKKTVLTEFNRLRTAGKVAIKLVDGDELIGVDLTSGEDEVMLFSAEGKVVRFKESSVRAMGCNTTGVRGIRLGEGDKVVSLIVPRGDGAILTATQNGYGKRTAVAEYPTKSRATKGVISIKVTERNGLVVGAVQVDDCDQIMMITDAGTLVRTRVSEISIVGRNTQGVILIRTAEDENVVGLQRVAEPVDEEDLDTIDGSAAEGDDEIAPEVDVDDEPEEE

E. coli RNA polymerase, sequence (P0A8V2 whole entry): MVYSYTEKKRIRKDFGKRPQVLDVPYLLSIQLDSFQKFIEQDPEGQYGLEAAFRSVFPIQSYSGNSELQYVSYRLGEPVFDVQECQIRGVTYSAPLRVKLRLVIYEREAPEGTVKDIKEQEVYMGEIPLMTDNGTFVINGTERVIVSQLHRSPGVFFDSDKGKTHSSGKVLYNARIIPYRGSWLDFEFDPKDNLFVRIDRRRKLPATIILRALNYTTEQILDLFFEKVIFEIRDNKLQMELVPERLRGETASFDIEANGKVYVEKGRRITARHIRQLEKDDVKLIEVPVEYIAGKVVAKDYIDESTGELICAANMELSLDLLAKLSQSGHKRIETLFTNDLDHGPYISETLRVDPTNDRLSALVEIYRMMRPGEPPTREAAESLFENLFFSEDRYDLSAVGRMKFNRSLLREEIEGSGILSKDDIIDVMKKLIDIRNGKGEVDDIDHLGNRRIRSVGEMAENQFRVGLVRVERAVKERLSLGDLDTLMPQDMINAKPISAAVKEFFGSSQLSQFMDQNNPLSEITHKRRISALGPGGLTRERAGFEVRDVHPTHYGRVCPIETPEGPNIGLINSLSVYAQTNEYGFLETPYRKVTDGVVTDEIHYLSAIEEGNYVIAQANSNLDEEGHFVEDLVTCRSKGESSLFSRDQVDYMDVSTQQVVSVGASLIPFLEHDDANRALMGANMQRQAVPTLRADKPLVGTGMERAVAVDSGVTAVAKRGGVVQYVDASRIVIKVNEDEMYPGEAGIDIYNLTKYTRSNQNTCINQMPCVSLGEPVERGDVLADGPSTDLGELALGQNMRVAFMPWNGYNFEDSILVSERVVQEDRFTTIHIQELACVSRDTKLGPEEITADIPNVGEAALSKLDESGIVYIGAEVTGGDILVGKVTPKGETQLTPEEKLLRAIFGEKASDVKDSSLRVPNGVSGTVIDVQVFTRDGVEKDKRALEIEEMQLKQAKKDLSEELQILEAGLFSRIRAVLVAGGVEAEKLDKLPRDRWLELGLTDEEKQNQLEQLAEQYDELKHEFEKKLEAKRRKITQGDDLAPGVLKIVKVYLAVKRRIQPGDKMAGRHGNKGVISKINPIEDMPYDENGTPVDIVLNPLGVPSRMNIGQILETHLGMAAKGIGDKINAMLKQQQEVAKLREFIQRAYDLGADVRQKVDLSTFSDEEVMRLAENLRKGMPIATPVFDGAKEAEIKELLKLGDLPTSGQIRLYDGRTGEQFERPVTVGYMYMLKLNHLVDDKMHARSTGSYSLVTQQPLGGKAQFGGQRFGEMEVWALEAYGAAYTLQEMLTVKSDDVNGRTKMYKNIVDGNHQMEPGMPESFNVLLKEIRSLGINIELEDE
E. coli RNA polymerase, sequence (P0A8T7 whole entry): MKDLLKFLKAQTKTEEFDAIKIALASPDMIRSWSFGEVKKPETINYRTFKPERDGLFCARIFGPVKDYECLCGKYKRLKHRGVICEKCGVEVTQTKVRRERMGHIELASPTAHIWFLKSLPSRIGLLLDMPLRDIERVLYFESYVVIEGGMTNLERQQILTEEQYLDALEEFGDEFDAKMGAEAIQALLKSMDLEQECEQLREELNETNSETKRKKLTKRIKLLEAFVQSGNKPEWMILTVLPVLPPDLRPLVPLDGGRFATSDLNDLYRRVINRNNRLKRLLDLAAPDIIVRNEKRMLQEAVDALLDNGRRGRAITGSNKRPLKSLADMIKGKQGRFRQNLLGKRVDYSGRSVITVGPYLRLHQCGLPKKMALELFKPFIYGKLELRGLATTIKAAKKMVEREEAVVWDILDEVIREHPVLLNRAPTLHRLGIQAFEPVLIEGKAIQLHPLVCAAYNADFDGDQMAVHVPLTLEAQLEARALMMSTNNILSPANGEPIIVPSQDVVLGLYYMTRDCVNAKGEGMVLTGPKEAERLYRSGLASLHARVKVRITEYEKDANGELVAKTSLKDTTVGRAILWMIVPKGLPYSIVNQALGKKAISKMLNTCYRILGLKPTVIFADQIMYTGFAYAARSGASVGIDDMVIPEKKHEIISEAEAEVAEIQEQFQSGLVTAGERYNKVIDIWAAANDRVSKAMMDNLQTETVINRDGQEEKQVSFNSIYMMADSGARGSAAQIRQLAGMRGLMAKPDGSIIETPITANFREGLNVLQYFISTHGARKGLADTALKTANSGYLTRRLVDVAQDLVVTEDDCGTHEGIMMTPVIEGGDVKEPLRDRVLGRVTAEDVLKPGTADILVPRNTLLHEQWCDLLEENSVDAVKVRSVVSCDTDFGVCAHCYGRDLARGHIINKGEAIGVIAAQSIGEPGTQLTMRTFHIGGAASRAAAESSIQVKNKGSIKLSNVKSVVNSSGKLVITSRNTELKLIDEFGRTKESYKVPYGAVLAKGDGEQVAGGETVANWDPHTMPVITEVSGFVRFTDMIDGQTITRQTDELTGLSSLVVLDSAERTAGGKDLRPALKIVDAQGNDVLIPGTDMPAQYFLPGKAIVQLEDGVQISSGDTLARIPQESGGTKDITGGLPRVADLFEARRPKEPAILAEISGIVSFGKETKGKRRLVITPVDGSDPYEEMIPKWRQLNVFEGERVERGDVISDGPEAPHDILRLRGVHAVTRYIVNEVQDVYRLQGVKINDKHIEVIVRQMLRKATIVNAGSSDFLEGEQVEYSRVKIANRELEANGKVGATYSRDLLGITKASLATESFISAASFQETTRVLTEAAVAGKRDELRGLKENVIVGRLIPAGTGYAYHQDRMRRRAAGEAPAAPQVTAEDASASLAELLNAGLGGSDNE
E. coli RNA polymerase, sequence (P0A7Z4 whole entry partner): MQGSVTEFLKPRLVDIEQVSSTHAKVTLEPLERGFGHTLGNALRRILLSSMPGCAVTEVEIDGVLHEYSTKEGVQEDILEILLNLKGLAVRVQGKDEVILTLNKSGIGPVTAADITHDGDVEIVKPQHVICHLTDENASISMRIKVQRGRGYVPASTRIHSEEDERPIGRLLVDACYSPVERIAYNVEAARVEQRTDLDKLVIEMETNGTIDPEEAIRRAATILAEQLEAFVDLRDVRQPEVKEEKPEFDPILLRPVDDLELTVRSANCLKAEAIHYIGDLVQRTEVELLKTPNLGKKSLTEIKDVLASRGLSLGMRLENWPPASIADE
E. coli RNA polymerase, sequence (P0A800 whole entry partner): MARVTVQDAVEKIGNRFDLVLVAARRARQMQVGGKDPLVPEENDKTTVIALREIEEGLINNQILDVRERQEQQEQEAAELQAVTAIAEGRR
Mtb serine/threonine kinase PknB, sequence (P9WI81 whole entry): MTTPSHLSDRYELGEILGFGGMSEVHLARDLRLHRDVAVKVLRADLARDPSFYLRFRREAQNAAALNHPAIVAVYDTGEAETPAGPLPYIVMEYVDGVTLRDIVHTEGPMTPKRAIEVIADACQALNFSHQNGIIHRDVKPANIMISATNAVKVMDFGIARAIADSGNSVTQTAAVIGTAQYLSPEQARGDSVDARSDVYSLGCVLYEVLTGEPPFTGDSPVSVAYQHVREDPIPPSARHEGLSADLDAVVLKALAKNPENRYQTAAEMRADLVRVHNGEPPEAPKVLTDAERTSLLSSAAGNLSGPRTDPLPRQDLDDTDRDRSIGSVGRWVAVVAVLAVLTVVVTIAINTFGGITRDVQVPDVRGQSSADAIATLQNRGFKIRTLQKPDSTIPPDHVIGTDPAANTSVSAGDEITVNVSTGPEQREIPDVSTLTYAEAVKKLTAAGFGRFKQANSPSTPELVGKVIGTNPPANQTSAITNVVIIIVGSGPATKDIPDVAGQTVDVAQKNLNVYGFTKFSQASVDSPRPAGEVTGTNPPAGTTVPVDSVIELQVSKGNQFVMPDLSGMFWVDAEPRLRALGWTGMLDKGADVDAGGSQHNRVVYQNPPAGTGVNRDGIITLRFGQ

| Structure (SMILES) | IC50 [1] | MIC [2] | IC50 [3] | time to kill Mtb completely (100%) [4] | MIC ([5]; read-out: MIC μg/mL (MABA)) | MIC [5] | time to kill 50% of Mtb [4] | IC50 [6] | other results |
| --- | --- | --- | --- | --- | --- | --- | --- | --- | --- |
| COC1C(O)C(n2ccc(=O)[nH]c2=O)OC1C(OC1OC(C(=O)NC2CCCCNC2=O)=CC(O)C1O)C(N)=O (stereo not drawn) [Capuramycin (1), 6-{Carbamoyl-[5-(2,4-dioxo-3,4-dihydro-2H-pyrimidin-1-yl)-4-hydroxy-3-methoxy-tetrahydro-furan-2-yl]-methoxy}-4,5-dihydroxy-5,6-dihydro-4H-pyran-2-carboxylic acid (2-oxo-azepan-3-yl)-amide] | 127 nM | > 100 µg/mL | > 400 µg/mL | 2 days |  |  |  |  | log10 CFU/mL reduction ([4]; in 1 day, 24.0 μg/mL (2× MIC)): ≥ 3.0 log10 CFU/mL |
| CC[C@@H](CO)NCCN[C@@H](CC)CO [Ethambutol (EMB), Ethambutol] |  | > 100 µg/mL | > 400 µg/mL |  | 0.78 µg/mL (≈ 3.82 µM) |  |  |  |  |
| NNC(=O)c1ccncc1 [Isoniazid (INH), Isoniazid] |  | > 100 µg/mL | > 400 µg/mL |  | 0.04 to 0.1 µg/mL (≈ 0.292 to 0.729 µM) | 0.04 to 0.1 µg/mL (≈ 0.292 to 0.729 µM) |  |  |  |
| CO[C@H]1/C=C/O[C@@]2(C)Oc3c(C)c(O)c4c(O)c(c(/C=N/N5CCN(C)CC5)c(O)c4c3C2=O)NC(=O)/C(C)=C\C=C\[C@H](C)[C@H](O)[C@@H](C)[C@@H](O)[C@@H](C)[C@H](OC(C)=O)[C@@H]1C [Rifampicin (RFP), Rifampicin] |  |  | > 400 µg/mL |  | 0.2 µg/mL (≈ 0.243 µM) | 0.2 µg/mL (≈ 0.243 µM) | over 7 days | 120 nM |  |
| COC1C(O)C(n2ccc(=O)[nH]c2=O)OC1C(OC1OC(C(=O)Nc2ccc(F)c(F)c2)=CC(O)C1O)C(N)=O (stereo not drawn) [SQ 641 (2), 6-{Carbamoyl-[5-(2,4-dioxo-3,4-dihydro-2H-pyrimidin-1-yl)-4-hydroxy-3-methoxy-tetrahydro-furan-2-yl]-methoxy}-4,5-dihydroxy-5,6-dihydro-4H-pyran-2-carboxylic acid (3,4-difluoro-phenyl)-amide] | 98 nM | > 100 µg/mL | > 400 µg/mL |  |  |  |  |  | MIC (μg/mL) CA and CB (concentration in combination) ([7]; pair SQ 641 0.10 + UT-01320 0.08): 0.10 µg/mL; MIC (μg/mL) CA and CB (concentration in combination) ([7]; pair SQ 641 0.10 + UT-01320 0.16): 0.10 µg/mL; MIC (μg/mL) CA and CB (concentration in combination) ([7]; pair SQ 641 0.10 + UT-01320 0.32): 0.10 µg/mL; MIC (μg/mL) CA and CB (concentration in combination) ([7]; pair SQ 641 0.10 + UT-01320 0.645): 0.10 µg/mL; MIC (μg/mL) CA and CB (concentration in combination) ([7]; pair SQ 641 0.10 + UT-01320 1.29): 0.10 µg/mL |
| COC1C(C(OC2OC(C(=O)NC3CCCCNC3=O)=CC(O)C2O)C(N)=O)OC(n2ccc(=O)[nH]c2=O)C1OC (stereo not drawn) [UT-01320 (3), 6-{Carbamoyl-[5-(2,4-dioxo-3,4-dihydro-2H-pyrimidin-1-yl)-3,4-dimethoxy-tetrahydro-furan-2-yl]-methoxy}-4,5-dihydroxy-5,6-dihydro-4H-pyran-2-carboxylic acid (2-oxo-azepan-3-yl)-amide] | > 100000 nM | 2.58 µg/mL (≈ 4.42 µM) | > 400 µg/mL | ≤ 5 days |  | 1.5 µg/mL (≈ 2.57 µM) | ≤ 3 days | 100 to 150 nM | MurX enzyme inhibitory activity [1]: did not interfere with MurX; MurX enzyme inhibitory activity ([1]; listed as 3): did not exhibit MurX enzyme inhibitory activity even at high concentrations; IC50 [8]: > 400 µg/mL; time to kill 100% of Mtb ([4]; 4× MIC: UT-01320 6.0 μg/mL): ≤ 3 days; MIC [9]: >200 µg/mL; MIC [10]: > 200 µg/mL; MIC [11]: > 200 µg/mL; MIC [12]: > 200 µg/mL; IC50 [13]: 100 to 150 nM; IC50 [14]: 100 to 150 nM; IC50 [15]: 100 to 150 nM; inhibition of electron transport systems [16]: did not inhibit; inhibition of menaquinone biosynthesis [17]: did not inhibit; inhibition of Mtb serine/threonine kinase PKnA [18]: did not inhibit; inhibition of Mtb serine/threonine kinase PknB [19]: did not inhibit; inhibition of DNA gyrase [20]: did not inhibit |
